Experimental data published in PubChem BioAssay AID1217 (Sanford-Burnham Center for Chemical Genomics, 2008).
Hit rate of the full screen: of about 190,000 compounds, about 1,300 (0.68%) were called active.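 Rule for the calls: active = primary screen inhibition at 20 µM above a set limit (cut at about 50% in these data); inactive = the rest.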 For the sample, actives were picked, then their nearest neighbours and some compounds at random.

Tested on: diaphorase (Clostridium kluyveri)
Assay: compounds blocking diaphorase resazurin reduction – biochemical, uHTS, resorufin fluorescence, counter-screen for diaphorase-coupled primary assays, primary screen (AID 1217);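 note: plate controls were DMSO with full reaction for no effect and wells lacking NADH for full effect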
Conditions: diaphorase resazurin-to-resorufin fluorescence, NADH, 16 min; at 20 µM; active compounds read high
How it was run: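 Test system: Clostridium kluyveri diaphorase enzyme / Quantity: diaphorase at 0.14 U/mL in enzyme working solution / Incubation: 16-min room-temperature incubation before reading / Benchmarks: NADH-free wells as positive control, DMSO-only neutral wells / Signal: resorufin fluorescence 544/590 nm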

| SMILES | inhibition |
| --- | --- |
| Cc1ccc2c(c1)=C/C(=C\c1c(O)[nH]c(=O)[nH]c1=O)C(=O)N=2 | 65.8% (active) |
| COc1cccc(N2C(=O)NC(=O)/C(=C\c3ccc([N+](=O)[O-])s3)C2=O)c1 | 27.2% (inactive) |
| O=C(Cc1ccccc1)N1CCN(C2CCCCCC2)CC1 | 19.6% (inactive) |
| COc1ccc(-c2nn(CCC#N)cc2C(=O)O)cc1 | 0.1% (inactive) |
| COc1ccccc1N=C1SCCCN1C | 7.6% (inactive) |
| COc1ccc(NC(=O)c2cn(CCC#N)nc2-c2ccc([N+](=O)[O-])cc2)cc1 | 1.1% (inactive) |
| O=C1N=c2ccccc2=C/C1=C\c1c(O)[nH]c(=S)[nH]c1=O | 20% (inactive) |
| COc1ccccc1N=Nc1c(O)[nH]c(=S)[nH]c1=O | 51.2% (active) |
| COc1ccccc1-n1c(O)c(C=NC2CC2)c(=O)[nH]c1=O | 7.4% (inactive) |
| CN(C)c1nc(N(C)C)nc(N(C#N)CCCl)n1 | -15.8% (inactive) |
